Data set [1] in a line: folding enthalpy; higher = less favourable; fluorescence melt of hairpins on a sequencing array, two-state fit. Conditions: sodium 0.088 M. The essentials: (§1)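 Hairpins were imaged by Cy3 fluorescence on a sequenced MiSeq flow cell with annealed Cy3 and quencher oligos, in 50 mM Na-HEPES pH 8.0, 25 mM NaCl, in 2.5 °C steps up to 60 °C. Bootstrapped two-state fits of normalised signals gave melting temperature and folding enthalpy. Four replicates were combined by inverse variance, and fitted temperatures were raised by 9.35 °C to match UV melts.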

Data set [2] is described as follows: melting temperature; fluorescence melt of hairpins on a sequencing array, two-state fit, raised by 9.35 °C to match UV melts. Conditions: sodium 0.088 M. Put shortly:
as §1

The text below walks through data of the array DNA melting data of Ke et al. (doi:10.1101/2024.01.08.574731).

Consider GTGTCGGGAAACCGGCAC (((.(((....))).))), for which the folding enthalpy in data set [1] was -189 kJ/mol. Also, the Tm in data set [2] worked out at 60.8 °C.

Consider GTGTCGGGAAACTGACAC (((((.(....).))))), for which, in data set [1], the folding enthalpy was -174 kJ/mol. For the same sequence, the Tm in data set [2] came to 55 °C.

In the case of GTGTCTCGAAAGAGCAC (((.(((....)))))), the folding enthalpy in data set [1] was -140 kJ/mol. Moreover, the Tm in data set [2] turned out to be 52.2 °C.

As for GTGTCTGGAAACAGACAC (((((((....))))))), the folding enthalpy in data set [1] was -167 kJ/mol. In data set [2], the Tm was found to be 66.5 °C.

As to GTGTCTGGAAACAGGTAC ((..(((....)))..)), the folding enthalpy in data set [1] is -47.6 kJ/mol. Also, in data set [2], the Tm is 30.1 °C.

Regarding GTGTGACGAAAGTCGCAC (((.(((....))).))), the folding enthalpy in data set [1] was -178 kJ/mol. Also, the Tm in data set [2] worked out at 65.9 °C.

For GTGTGAGGAAACTCACGC (.(((((....))))).), in data set [1], the folding enthalpy is -150 kJ/mol. In data set [2], the Tm came to 53.3 °C.

As to GTGTGAGGAAACTCATAC ((.((((....)))).)), the folding enthalpy in data set [1] is -153 kJ/mol. Further, in data set [2], the Tm was 44.9 °C.

Take GTGTGAGGAAACTCATGC (..((((....))))..): the folding enthalpy in data set [1] was -98.2 kJ/mol. The Tm in data set [2] was 36.8 °C.

With GTGTGAGGAAACTCGCAC (((.(((....))).))), the folding enthalpy in data set [1] is -197 kJ/mol. The Tm in data set [2] was determined as 54.3 °C.

For GTGTGCGAAAGCAAACAC ((((((....)))..))), the folding enthalpy in data set [1] is -101 kJ/mol. In addition, the Tm in data set [2] stood at 51.7 °C.

As to GTGTGCGAAAGCAGACAC ((((((....)))..))), the folding enthalpy in data set [1] is -80 kJ/mol. Moreover, the Tm in data set [2] amounted to 53.2 °C.

As for GTGTGCGAAAGCATCAC ((((((....))).))), the folding enthalpy in data set [1] is -91.5 kJ/mol. For the same sequence, the Tm in data set [2] was 54 °C.

For GTGTGCGGAAACGCATGC (..((((....))))..), the folding enthalpy in data set [1] was -66.7 kJ/mol. Besides, the Tm in data set [2] was determined as 49.6 °C.

With GTGTGGGAAACCACAC ((((((....)))))), the folding enthalpy in data set [1] is -164 kJ/mol. The Tm in data set [2] is 63.4 °C.

In the case of GTGTGGGGAAACCCACAC (((((((....))))))), in data set [1], the folding enthalpy is -135 kJ/mol. For the same sequence, the Tm in data set [2] stood at 69 °C.

Regarding GTGTGGGGAAACCCACGC (.(((((....))))).), the folding enthalpy in data set [1] is -59.5 kJ/mol. The Tm in data set [2] was 58.8 °C.

GTGTGGGGAAACCCATGC (..((((....))))..): the folding enthalpy in data set [1] was -90 kJ/mol. Moreover, the Tm in data set [2] stood at 43.1 °C.

In the case of GTGTGGGGAAACCCGCAC (((.(((....))).))), the folding enthalpy in data set [1] is -148 kJ/mol. The Tm in data set [2] stood at 59.7 °C.

In the case of GTGTGTCGAAAGACCCAC (((.(((....))).))), the folding enthalpy in data set [1] is -121 kJ/mol. The Tm in data set [2] is 49.4 °C.

Turning to GTGTGTGGAAACACATGC (..((((....))))..), in data set [1], the folding enthalpy was -78.5 kJ/mol. Besides, the Tm in data set [2] came out at 49.6 °C.

For GTGTGTGGAAACATGCAC (((..((....))..))), the folding enthalpy in data set [1] is -115 kJ/mol. In data set [2], the Tm stood at 43.3 °C.

For GTGTGTTCGAAAGAACAC (((..(((....)))))), in data set [1], the folding enthalpy was -65.7 kJ/mol. Also, the Tm in data set [2] worked out at 64.2 °C.

Regarding GTGTTACCGAAAGGTCAC (((..(((....)))))), in data set [1], the folding enthalpy is -98.8 kJ/mol. The Tm in data set [2] was 43.6 °C.

In the case of GTGTTAGGAAACCAACAC (((((.(....).))))), the folding enthalpy in data set [1] was -121 kJ/mol. In addition, in data set [2], the Tm was determined as 40 °C.

Regarding GTGTTAGGAAACTAACAC (((((((....))))))), the folding enthalpy in data set [1] was -176 kJ/mol. Besides, the Tm in data set [2] came out at 57.8 °C.

GTGTTCCGAAAGGAGCAC (((.(((....))).))): in data set [1], the folding enthalpy is -175 kJ/mol. In data set [2], the Tm turned out to be 59.3 °C.

For the sequence GTGTTCGAAAGAAACAC ((((((....))).))), in data set [1], the folding enthalpy is -117 kJ/mol. For the same sequence, the Tm in data set [2] was determined as 47.1 °C.

Regarding GTGTTCGAAAGAACGCAC ((((((....)))..))), in data set [1], the folding enthalpy is -51.8 kJ/mol. Besides, in data set [2], the Tm worked out at 48.4 °C.

On to GTGTTCGAAAGAAGCAC ((((((....))).))), for which the folding enthalpy in data set [1] was -91.2 kJ/mol. Further, the Tm in data set [2] turned out to be 37.4 °C.

Regarding GTGTTCGGAAACAAACAC (((((.(....).))))), in data set [1], the folding enthalpy was -124 kJ/mol. The Tm in data set [2] was determined as 37.8 °C.

As to GTGTTGGAAACAACAC ((((((....)))))), the folding enthalpy in data set [1] is -147 kJ/mol. For the same sequence, the Tm in data set [2] amounted to 56.8 °C.

Regarding GTGTTGGGAAACTAGCAC (((.(.(....).).))), in data set [1], the folding enthalpy is -65.3 kJ/mol. The Tm in data set [2] was 31.8 °C.

GTGTTGGGAAACTGACAC ((((..(....)..)))): the folding enthalpy in data set [1] was -116 kJ/mol. For the same sequence, in data set [2], the Tm amounted to 39.3 °C.

GTGTTTGCGAAAGCACAC (((..(((....)))))): the folding enthalpy in data set [1] was -84.6 kJ/mol. Moreover, the Tm in data set [2] stood at 45.9 °C.

For GTGTTTGGAAACAAACAC (((((((....))))))), the folding enthalpy in data set [1] is -201 kJ/mol. In addition, in data set [2], the Tm came out at 59.6 °C.

On to GTTAAACGAAAGTTGAAC (((.(((....))).))), for which the folding enthalpy in data set [1] was -109 kJ/mol. Besides, the Tm in data set [2] came to 41.7 °C.
